Assay results reported in ChEMBL document CHEMBL3124924, “Bifunctional ethyl 2-amino-4-methylthiazole-5-carboxylate derivatives: synthesis and in vitro biological evaluation as antimicrobial and anticancer agents” (2014).

Columns and labels:
Format in all cases: functional
[1] = tested on: HCC 2998; experiment: Cytotoxicity against human HCC2998 cells assessed as growth inhibition at 10 uM after 48 hrs by SRB assay; conditions: HCC 2998, 48 h, read-out: GI
How it was run: (§1)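 NCI-60 one-dose primary screen run by the NCI Drug Evaluation Branch across the full 60-line panel. Single high-dose treatment with 48 h continuous drug exposure. Cell growth estimated by sulforhodamine B protein staining. Results given as percent growth of treated cells and expressed as percentage growth inhibition.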

[2] = tested on: NCI-H522; experiment: Cytotoxicity against human NCI-H522 cells assessed as growth inhibition at 10 uM after 48 hrs by SRB assay; conditions: NCI-H522, 48 h, read-out: GI; how it was run: as §1
[3] = tested on: PC-3; experiment: Cytotoxicity against human PC3 cells assessed as growth inhibition at 10 uM after 48 hrs by SRB assay; conditions: PC-3, 48 h, read-out: GI; how it was run: as §1
[4] = Cytotoxicity against human Hs578T cells assessed as growth inhibition at 10 uM after 48 hrs by SRB assay; conditions: Hs-578T, read-out: GI; how it was run: as §1
[5] = tested on: UACC-62; experiment: Cytotoxicity against human UACC62 cells assessed as growth inhibition at 10 uM after 48 hrs by SRB assay; conditions: UACC-62, 48 h, read-out: GI; how it was run: as §1
[6] = tested on: HOP-92; experiment: Cytotoxicity against human HOP92 cells assessed as growth inhibition at 10 uM after 48 hrs by SRB assay; conditions: HOP-92, 48 h, read-out: GI; how it was run: as §1
[7] = tested on: IGROV-1; experiment: Cytotoxicity against human IGROV1 cells assessed as growth inhibition at 10 uM after 48 hrs by SRB assay; conditions: IGROV-1, 48 h, read-out: GI; how it was run: as §1
[8] = tested on: NCI-H322M; experiment: Cytotoxicity against human NCI-H322M cells assessed as growth inhibition at 10 uM after 48 hrs by SRB assay; conditions: read-out: GI; how it was run: as §1
[9] = tested on: CCRF-CEM; experiment: Cytotoxicity against human CCRF-CEM cells assessed as growth inhibition at 10 uM after 48 hrs by SRB assay; conditions: read-out: GI; how it was run: as §1
[10] = tested on: U-251; experiment: Cytotoxicity against human U251 cells assessed as growth inhibition at 10 uM after 48 hrs by SRB assay; conditions: U-251, 48 h, read-out: GI; how it was run: as §1
[11] = tested on: SNB-75; experiment: Cytotoxicity against human SNB75 cells assessed as growth inhibition at 10 uM after 48 hrs by SRB assay; conditions: SNB-75, 48 h, read-out: GI; how it was run: as §1
[12] = tested on: HCT-116; experiment: Cytotoxicity against human HCT116 cells assessed as growth inhibition at 10 uM after 48 hrs by SRB assay; conditions: HCT-116, 48 h, read-out: GI; how it was run: as §1
[13] = tested on: SW-620; experiment: Cytotoxicity against human SW620 cells assessed as growth inhibition at 10 uM after 48 hrs by SRB assay; conditions: SW-620, 48 h, read-out: GI; how it was run: as §1
[14] = tested on: SK-MEL-2; experiment: Cytotoxicity against human SK-MEL-2 cells assessed as growth inhibition at 10 uM after 48 hrs by SRB assay; conditions: SK-MEL-2, 48 h, read-out: GI; how it was run: as §1
[15] = tested on: MDA-MB-468; experiment: Cytotoxicity against human MDA-MB-468 cells assessed as growth inhibition at 10 uM after 48 hrs by SRB assay; conditions: MDA-MB-468, 48 h, read-out: GI; how it was run: as §1
[16] = Cytotoxicity against human UO31 cells assessed as growth inhibition at 10 uM after 48 hrs by SRB assay; conditions: UO-31, 48 h, read-out: GI; how it was run: as §1
[17] = tested on: SR; experiment: Cytotoxicity against human SR cells assessed as growth inhibition at 10 uM after 48 hrs by SRB assay; conditions: read-out: GI; how it was run: as §1
[18] = tested on: HT-29; experiment: Cytotoxicity against human HT-29 cells assessed as growth inhibition at 10 uM after 48 hrs by SRB assay; conditions: HT-29, 48 h, read-out: GI; how it was run: as §1
[19] = tested on: MOLT-4; experiment: Cytotoxicity against human MOLT4 cells assessed as growth inhibition at 10 uM after 48 hrs by SRB assay; conditions: MOLT-4, 48 h, read-out: GI; how it was run: as §1
[20] = tested on: SF-268; experiment: Cytotoxicity against human SF268 cells assessed as growth inhibition at 10 uM after 48 hrs by SRB assay; conditions: SF-268, 48 h, read-out: GI; how it was run: as §1
[21] = tested on: MCF7; experiment: Cytotoxicity against human MCF7 cells assessed as growth inhibition at 10 uM after 48 hrs by SRB assay; conditions: MCF7, 48 h, read-out: GI; how it was run: as §1
[22] = tested on: SK-MEL-5; experiment: Cytotoxicity against human SK-MEL-5 cells assessed as growth inhibition at 10 uM after 48 hrs by SRB assay; conditions: SK-MEL-5, 48 h, read-out: GI; how it was run: as §1
[23] = tested on: RPMI-8226; experiment: Cytotoxicity against human RPMI8226 cells assessed as growth inhibition at 10 uM after 48 hrs by SRB assay; conditions: RPMI-8226, 48 h, read-out: GI; how it was run: as §1
[24] = tested on: LOX IMVI; experiment: Cytotoxicity against human LOXIMVI cells assessed as growth inhibition at 10 uM after 48 hrs by SRB assay; conditions: read-out: GI; how it was run: as §1
[25] = tested on: K562; experiment: Cytotoxicity against human K562 cells assessed as growth inhibition at 10 uM after 48 hrs by SRB assay; conditions: K562, 48 h, read-out: GI; how it was run: as §1
[26] = tested on: HCT-15; experiment: Cytotoxicity against human HCT15 cells assessed as growth inhibition at 10 uM after 48 hrs by SRB assay; conditions: HCT-15, 48 h, read-out: GI; how it was run: as §1
[27] = tested on: SN12C; experiment: Cytotoxicity against human SN12C cells assessed as growth inhibition at 10 uM after 48 hrs by SRB assay; conditions: read-out: GI; how it was run: as §1
[28] = tested on: A498; experiment: Cytotoxicity against human A498 cells assessed as growth inhibition at 10 uM after 48 hrs by SRB assay; conditions: A498, 48 h, read-out: GI; how it was run: as §1
[29] = tested on: NCI-H226; experiment: Cytotoxicity against human NCI-H226 cells assessed as growth inhibition at 10 uM after 48 hrs by SRB assay; conditions: NCI-H226, 48 h, read-out: GI; how it was run: as §1
[30] = tested on: T47D; experiment: Cytotoxicity against human T47D cells assessed as growth inhibition at 10 uM after 48 hrs by SRB assay; conditions: read-out: GI; how it was run: as §1
[31] = Cytotoxicity against human NCI-ADR-RES cells assessed as growth inhibition at 10 uM after 48 hrs by SRB assay; conditions: read-out: GI; how it was run: as §1

Work on `Cc1nc(N)sc1C(=O)NCCO` yielded an inhibition of growth at 10 µM [1] of less than 10%, an inhibition of growth at 10 µM [2] of 65.4% and an inhibition of growth at 10 µM [3] of less than 10%. For the same compound, the inhibition of growth at 10 µM [4] was less than 10%, the inhibition of growth at 10 µM [5] was 7.33% and the inhibition of growth at 10 µM [6] was 82.1%. It also gave an inhibition of growth at 10 µM [7] of less than 10%, an inhibition of growth at 10 µM [8] of less than 10% and an inhibition of growth at 10 µM [9] of 40%. It also gave an inhibition of growth at 10 µM [10] of less than 10%, an inhibition of growth at 10 µM [11] of less than 10% and an inhibition of growth at 10 µM [12] of 2.49%. For the same compound, the inhibition of growth at 10 µM [13] was less than 10%, the inhibition of growth at 10 µM [14] was 87.4% and the inhibition of growth at 10 µM [15] was 3.17%. For the same compound, the inhibition of growth at 10 µM [16] was 20%, the inhibition of growth at 10 µM [17] was less than 10% and the inhibition of growth at 10 µM [18] was less than 10%. The inhibition of growth at 10 µM [19] was less than 10%, the inhibition of growth at 10 µM [20] was 2.48% and the inhibition of growth at 10 µM [21] was 2.13%. For the same compound, the inhibition of growth at 10 µM [22] was less than 10%, the inhibition of growth at 10 µM [23] was less than 10% and the inhibition of growth at 10 µM [24] was less than 10%. For the same compound, the inhibition of growth at 10 µM [25] was less than 10%, the inhibition of growth at 10 µM [26] was less than 10% and the inhibition of growth at 10 µM [27] was less than 10%. The inhibition of growth at 10 µM [28] was less than 10%, the inhibition of growth at 10 µM [29] was 3.91% and the inhibition of growth at 10 µM [30] was less than 10%. For the same compound, the inhibition of growth at 10 µM [31] was less than 10%.
